Reference: ChEMBL document CHEMBL5331142, “Novel 1,4-Dihydropyridines as Specific Binders and Activators of SIRT3 Impair Cell Viability and Clonogenicity and Downregulate Hypoxia-Induced Targets in Cancer Cells” (J Med Chem, 2023)
Calls of active or inactive are those of the source. The calls are words filed in the database; no cut-off is given here.

Assays:
[1] = target: T1, NAD-dependent protein deacetylase sirtuin-3, mitochondrial (Homo sapiens, UniProt Q9NTG7); assay: Binding affinity to N-terminal his-tagged human SIRT3 (114 to 380 residues) assessed as dissociation constant by SPR analysis
T1 sequence (Q9NTG7 whole entry): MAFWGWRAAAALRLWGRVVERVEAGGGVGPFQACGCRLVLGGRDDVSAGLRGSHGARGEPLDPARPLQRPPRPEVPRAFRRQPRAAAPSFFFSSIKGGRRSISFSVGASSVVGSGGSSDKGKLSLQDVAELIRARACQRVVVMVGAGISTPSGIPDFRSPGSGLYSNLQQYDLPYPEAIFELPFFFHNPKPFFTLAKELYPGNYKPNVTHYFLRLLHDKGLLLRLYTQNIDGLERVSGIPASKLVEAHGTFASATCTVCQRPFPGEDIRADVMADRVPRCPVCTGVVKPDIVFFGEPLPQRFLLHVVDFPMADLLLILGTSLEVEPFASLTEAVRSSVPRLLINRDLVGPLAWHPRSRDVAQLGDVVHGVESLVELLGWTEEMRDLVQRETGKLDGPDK
Method in brief: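 SPR with SIRT3 amine-coupled to the chip (sodium acetate pH 4.0; 1500–4000 RU). Analytes diluted to 200 μM in HBSP (20 mM Hepes, 150 mM NaCl, 0.005% P20; 2% DMSO), injected at 5, 10, 20, 40, 80 μM at 30 μL/min. Dissociation after 180 s. Reference chip lacked ligand. Apparent KD by Scatchard analysis. Run twice.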

[2] = target: T2, NAD-dependent protein deacetylase sirtuin-3, mitochondrial (Homo sapiens) (UniProt Q9NTG7); assay: Activation of human SIRT3 overexpressing in human MDA-MB-231 cells assessed as increase in acK68-MnSOD deacetylation level at 50 uM incubated for 4 hrs by Western blot analysis assay; type: cell-based; conditions: filed as activator
T2 sequence (whole entry): T1 sequence (Q9NTG7 whole entry)
Method in brief: (§1)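 CAL-62 or MDA-MB-231 cells treated 4 h at 50 μM. Lysed in Tris/NaCl/EDTA/Triton buffer with protease and phosphatase inhibitors. 15 or 50 μg protein resolved by SDS-PAGE, immunoblotted for acK68- or acK122-MnSOD and total MnSOD, ECL detection. Densitometric acetyl/total ratio. SIRT3 inhibitor 3-TYP (1 μM) used as control.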

[3] = target: T2, NAD-dependent protein deacetylase sirtuin-3, mitochondrial (Homo sapiens); assay: Activation of human SIRT3 overexpressing in human MDA-MB-231 cells assessed as increase in acK122-MnSOD deacetylation level at 50 uM incubated for 4 hrs by Western blot analysis assay; type: cell-based; conditions: filed as activator; method in brief: as §1
[4] = target: T2, NAD-dependent protein deacetylase sirtuin-3, mitochondrial (Homo sapiens); assay: Activation of human SIRT3 overexpressing in human CAL-62 cells assessed as increase in acK68-MnSOD deacetylation level at 50 uM incubated for 4 hrs by Western blot analysis assay; type: cell-based; conditions: filed as activator; method in brief: as §1
[5] = target: T2, NAD-dependent protein deacetylase sirtuin-3, mitochondrial (Homo sapiens); assay: Activation of human SIRT3 overexpressing in human CAL-62 cells assessed as increase in acK122-MnSOD deacetylation level at 50 uM incubated for 4 hrs by Western blot analysis assay; type: cell-based; conditions: filed as activator; method in brief: as §1
[6] = target: T2, NAD-dependent protein deacetylase sirtuin-3, mitochondrial (Homo sapiens); assay: Activation of human SIRT3 overexpressing in human MDA-MB-231 cells assessed as increase in acK122-MnSOD deacetylation level at 10 uM incubated for 4 hrs by Western blot analysis assay; type: cell-based; conditions: filed as activator
Method in brief: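 MDA-MB-231 cells treated 4 h at 10 μM, lysed, and immunoblotted for acK122-MnSOD and total MnSOD. Densitometric ratio.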

CAL-62 [7] = assay: Inhibition of clonogenicity in human CAL-62 cells at 50 uM incubated for 24 to 48 hrs under normoxia condition by crystal violet staining based assay; type: functional; conditions: time 24-48 hrs
Method in brief: (§2)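 CAL-62 cells at 80–90% confluence treated with 50 μM compound for 24 or 48 h, in normoxia or with 200 μM CoCl2 (hypoxia). 500 cells replated per 100 mm dish and grown about 7 days. Colonies fixed in 4% formaldehyde, stained with 0.5% crystal violet, and counted.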

CAL-62 [8] = assay: Inhibition of clonogenicity in human CAL-62 cells at 50 uM incubated for 24 to 48 hrs under hypoxia condition by crystal violet staining based assay; type: functional; conditions: time 24-48 hrs; method in brief: as §2
MDA-MB-231 [9] = assay: Induction of cell death in human MDA-MB-231 cells incubated for 48 hrs under hypoxia condition by trypan blue exclusion assay; type: functional, cell-based; conditions: MDA-MB-231, 48 h
Method in brief: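 MDA-MB-231 cells treated at 1–50 μM for 48 h under 200 μM CoCl2 hypoxia. Dead cells scored by trypan blue on a hemocytometer, EC50 derived. Three independent experiments.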

CAL-62 [10] = assay: Inhibition of clonogenicity in human CAL-62 cells incubated for 48 hrs under hypoxia condition by crystal violet staining based assay; type: functional, cell-based; conditions: CAL-62, 48 h
Method in brief: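 Dose range 1–50 μM for 48 h under CoCl2 (200 μM) hypoxia. 500 surviving cells replated and grown about 7 days (CAL-62) or 10 days (MDA-MB-231). Crystal violet colony counts used to derive IC50/EC50. Three independent experiments.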

CAL-62 [11] = assay: Downregulation of HIF1alpha expression in human CAL-62 cells at 50 uM incubated for 48 hrs under hypoxia condition by Western blot analysis; type: functional, cell-based
Method in brief: (§3)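 CAL-62 or MDA-MB-231 cells made hypoxic with 200 μM CoCl2 for 24 h, then treated with 50 μM compound for 48 h with CoCl2 retained. Lysates (15 or 50 μg protein) immunoblotted for HIF-1α, EPAS-1 or CA-IX with ACTB, ECL detection. 3-TYP (1 μM) as control.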

CAL-62 [12] = assay: Downregulation of CA-IX expression in human CAL-62 cells at 50 uM incubated for 48 hrs under hypoxia condition by Western blot analysis; type: functional, cell-based; method in brief: as §3
MDA-MB-231 [13] = assay: Downregulation of ZEB1 gene expression in human MDA-MB-231 cells at 50 uM incubated for 48 hrs by qRT-PCR analysis; type: functional, cell-based
Method in brief: (§4)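 MDA-MB-231 cells treated with 50 μM compound for 48 h under normoxia, DMSO vehicle control. qRT-PCR quantified by the 2(−ΔCt) method as fold of control, mean ± SEM. Three independent experiments.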

MDA-MB-231 [14] = assay: Downregulation of SLUG gene expression in human MDA-MB-231 cells at 50 uM incubated for 48 hrs by qRT-PCR analysis; type: functional, cell-based; method in brief: as §4
MDA-MB-231 [15] = assay: Inhibition of cell migration in human MDA-MB-231 cells at 50 uM incubated for 48 hrs by scratch assay; type: functional
Method in brief: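 Confluent MDA-MB-231 monolayer shifted to serum-depleted medium and scratched with a pipette tip. Treated with 50 μM compound for 48 h, DMSO as control. Migration imaged by phase contrast at two time points and quantified. Mean ± SEM of three independent experiments.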

HaCaT = assay: Cytotoxicity against human HaCaT cells assessed as reduction in cell viability at 5 to 25 uM incubated for 24 to 48 hrs by trypan blue exclusion assay; type: toxicity, cell-based; conditions: dose lower 5 µM, time lower 24 hrs, dose upper 25 µM, time upper 48 hrs
Method in brief: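 HaCaT keratinocytes in DMEM with 10% FBS, treated at 5, 10 and 25 μM for 24 and 48 h. Viability and death scored by trypan blue hemocytometer counting. Three independent experiments.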

SMILES	Kd [1] [µM]	Activity [2]	Activity [3]	Activity [4]	Activity [5]	Activity [6]	inhibition at 50 µM (CAL-62 [7]) [%]	inhibition at 50 µM (CAL-62 [8]) [%]	EC50 (MDA-MB-231 [9]) [µM]	IC50 (CAL-62 [10]) [µM]	Activity (CAL-62 [11])	Activity (CAL-62 [12])	Activity (MDA-MB-231 [13])	Activity (MDA-MB-231 [14])	inhibition at 50 µM (MDA-MB-231 [15]) [%]	Activity (HaCaT)
CCOC(=O)C1=CN(C(=O)c2cc(OC)cc(OC)c2)C=C(C(=O)OCC)C1c1ccccc1	79	Active	Active	Active	Active	Active	68	68	10.7	5.43	Active	Active	Active	inactive	> 75	–
CCOC(=O)C1=CN(C(=O)c2ccc(OC)c(OC)c2)C=C(C(=O)OCC)C1c1ccccc1	–	–	–	–	–	–	–	–	–	–	–	–	–	–	–	Non-Toxic
